Converted amounts (≈) assume the structure as drawn. The source made the active and inactive calls. The calls are words filed in the database; no cut-off is given here.
Experiments:
[1] = tested on: Mycobacterium tuberculosis; test: Antimycobacterial activity against Mycobacterium tuberculosis RCMB 010126 clinical isolate assessed as inhibition zone after 7 days by MABA; format: functional
Procedure, shortened: (§1)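 Inoculum from fresh LJ culture resuspended in 7H9-S broth with casitone, glycerol and OADC, adjusted to McFarland No. 1 and diluted 1:20. Serial two-fold compound dilutions in 7H9-S; isoniazid reference. Incubated 7 days at 37°C in air, then Alamar blue added and incubated overnight. Percent inhibition = 1 − (test well/growth-control mean) × 100; MIC = lowest concentration preventing blue-to-pink change.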

[2] = tested on: Aspergillus fumigatus; test: Antimicrobial activity against Aspergillus fumigatus RCMB 02568 after 48 hrs by serial dilution method; format: functional; settings: RCMB 02568, 48 h
Procedure, shortened: (§2)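 Serial twofold dilution in microtiter plates starting from a 100 mmol stock in DMSO; final concentrations 125 down to 0.12 […]. Incubated at 28°C and read on a microplate reader after 48 h. Amphotericin B was the reference. Run in triplicate, with the average taken. MIC was the lowest concentration inhibiting growth.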

[3] = tested on: Candida albicans; test: Antimicrobial activity against Candida albicans RCMB 05036 assessed as diameter of zone inhibition at 100 ug/ml after 48 hrs by agar well diffusion assay; format: functional; settings: RCMB 05036, 48 h, read-out: DIZ
Procedure, shortened: (§3)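 Agar well diffusion on malt agar plates seeded with the fungus, using 1 cm wells. Plates were held at 4°C for 1 h for diffusion, then incubated at 28°C. Inhibition zone diameters were measured at 48 h. Amphotericin B was the positive control. Run in triplicate, with the mean zone reported.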

[4] = tested on: Streptococcus pneumoniae; test: Antimicrobial activity against Streptococcus pneumoniae RCMB 010010 after 24 hrs by serial dilution method; format: functional; settings: RCMB 010010, 24 h
Procedure, shortened: as §2, with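 “37°C” for “28°C”, “24” for “48”, “Ciprofloxacin” for “Amphotericin B”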

[5] = tested on: Escherichia coli; test: Potency index, ratio of ciprofloxacin MIC to test compound MIC for Escherichia coli RCMB 010052; format: functional
[6] = tested on: Staphylococcus aureus; test: Antimicrobial activity against Staphylococcus aureus RCMB 010028 after 24 hrs by serial dilution method; format: functional; settings: RCMB 010028, 24 h
Procedure, shortened: as §2, with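 “37°C” for “28°C”, “24” for “48”, “Ciprofloxacin” for “Amphotericin B”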

[7] = tested on: Escherichia coli; test: Antimicrobial activity against Escherichia coli RCMB 010052 after 24 hrs by serial dilution method; format: functional; settings: RCMB 010052, 24 h
Procedure, shortened: as §2, with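 “37°C” for “28°C”, “24” for “48”, “Ciprofloxacin” for “Amphotericin B”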

[8] = tested on: Escherichia coli; test: Antimicrobial activity against Escherichia coli RCMB 010052 assessed as diameter of zone inhibition at 100 ug/ml after 24 hrs by agar well diffusion assay; format: functional; settings: RCMB 010052, 24 h, read-out: DIZ
Procedure, shortened: (§4)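 Agar well diffusion on nutrient agar plates seeded with the bacterium, using 1 cm wells. Plates were held at 4°C for 1 h for diffusion, then incubated at 37°C. Inhibition zone diameters were measured at 24 h. Ciprofloxacin was the positive control. Run in triplicate, with the mean zone reported.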

[9] = tested on: Mycobacterium tuberculosis; test: Antimycobacterial activity against Mycobacterium tuberculosis RCMB 010126 clinical isolate after 7 days by MABA; format: functional; procedure, shortened: as §1
[10] = tested on: Aspergillus fumigatus; test: Antimicrobial activity against Aspergillus fumigatus RCMB 02568 assessed as diameter of zone inhibition at 100 ug/ml after 48 hrs by agar well diffusion assay; format: functional; settings: RCMB 02568, 48 h, read-out: DIZ; procedure, shortened: as §3
[11] = tested on: Candida albicans; test: Antimicrobial activity against Candida albicans RCMB 05036 after 48 hrs by serial dilution method; format: functional; settings: RCMB 05036, 48 h; procedure, shortened: as §2
[12] = tested on: Staphylococcus aureus; test: Antimicrobial activity against Staphylococcus aureus RCMB 010028 assessed as diameter of zone inhibition at 100 ug/ml after 24 hrs by agar well diffusion assay; format: functional; settings: RCMB 010028, 24 h, read-out: DIZ; procedure, shortened: as §4
[13] = tested on: Streptococcus pneumoniae; test: Antimicrobial activity against Streptococcus pneumoniae RCMB 010010 assessed as diameter of zone inhibition at 100 ug/ml after 24 hrs by agar well diffusion assay; format: functional; settings: RCMB 010010, 24 h, read-out: DIZ; procedure, shortened: as §4
[14] = tested on: Pseudomonas aeruginosa; settings: RCMB 010043, 100 ug/ml
[15] = tested on: Pseudomonas aeruginosa; settings: RCMB 010043
[16] = tested on: Streptococcus pneumoniae; test: Potency index, ratio of ampicillin MIC to test compound MIC for Streptococcus pneumoniae RCMB 010010; format: functional
[17] = tested on: WI-38; test: Cytotoxicity against human WI38 cells assessed as reduction in cell viability after 24 hrs by crystal violet staining-based colorimetric method; settings: WI-38, 24 h
Procedure, shortened: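 WI-38 cells were grown in DMEM with 10% FBS at 37°C and 5% CO2, then seeded at 1×10^4 cells/well. Serial twofold dilutions were added, three wells per concentration. Viability was read by crystal violet stain, solubilised in 30% acetic acid, at 490 nm. Run in triplicate. IC50 was estimated from dose-response plots.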

[18] = Selectivity index, ratio of IC50 for human WI38 cells to MIC for Mycobacterium tuberculosis RCMB 010126 clinical isolate; format: toxicity; settings: read-out: Selectivity Index
Procedure, shortened: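 WI-38 human lung fibroblasts grown in DMEM with 10% FBS at 37°C and 5% CO2, seeded at 1×10^4 cells/well, and exposed to serial two-fold dilutions in triplicate. Viability read by crystal violet stain at 490 nm. IC50 taken from dose-response plots. Ratio uses this IC50 against the MABA MIC for M. tuberculosis.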

[19] = tested on: Pseudomonas aeruginosa; test: microbe, parasite or virus in culture; settings: RCMB 010043, 24 h
[20] = tested on: Pseudomonas aeruginosa; test: microbe, parasite or virus in culture; settings: RCMB 010043, 24 h, read-out: DIZ
[21] = Mycobacterium tuberculosis, RCMB 010126, 168 h

Compound	inhibition zone (IZ) [1]	MIC [2] [µg/mL]	zone of inhibition at 100 µg/mL [3] [mm]	MIC [4] [µg/mL]	Ratio [5]	MIC [6] [µg/mL]	MIC [7] [µg/mL]	zone of inhibition at 100 µg/mL [8] [mm]	zone of inhibition at 100 µg/mL [10] [mm]	MIC [11] [µg/mL]	zone of inhibition at 100 µg/mL [12] [mm]	zone of inhibition at 100 µg/mL [13] [mm]	DIZ [14]	MIC [15]	MIC [9, 21] [µg/mL]	IC50 [17] [µg/mL]	selectivity ratio [18]	other results
O=C(N/N=C/c1ccc(Cl)cc1Cl)c1c[nH]c2cc(Cl)ccc2c1=O	inactive	3.9 (≈ 9.88 µM)	19.6	0.98 (≈ 2.48 µM)	2	1.95 (≈ 4.94 µM)	0.49 (≈ 1.24 µM)	24.3	20.3	3.9 (≈ 9.88 µM)	20.6	22.1	inactive	inactive	–	–	–	MIC [9]: inactive
COc1cc(/C=N/NC(=O)c2ccc(-c3cccc(Cl)c3)nc2C)cc(OC)c1OC	70.48 mm	0.98 (≈ 2.23 µM)	21.4	0.49 (≈ 1.11 µM)	2	1.95 (≈ 4.43 µM)	0.49 (≈ 1.11 µM)	25.3	23.3	0.49 (≈ 1.11 µM)	21.3	23.1	inactive	inactive	0.78 (≈ 1.77 µM)	495 (≈ 1130 µM)	635	Ratio [16]: 2
COc1ccc(/C=N/NC(=O)c2ccc(-c3cccc(Cl)c3)nc2C)cc1	60.42 mm	1.95 (≈ 5.13 µM)	18.2	3.9 (≈ 10.3 µM)	–	3.9 (≈ 10.3 µM)	3.9 (≈ 10.3 µM)	20.3	20.6	7.81 (≈ 20.6 µM)	19.6	20.9	inactive	inactive	1.56 (≈ 4.11 µM)	500 (≈ 1320 µM)	321	–
COc1ccc(OC)c(/C=N/NC(=O)c2ccc(-c3ccc(Cl)cc3)nc2C)c1	85.32 mm	0.98 (≈ 2.39 µM)	22.5	0.49 (≈ 1.2 µM)	2	0.98 (≈ 2.39 µM)	0.49 (≈ 1.2 µM)	24.3	24.3	0.98 (≈ 2.39 µM)	22.3	24.3	inactive	inactive	0.39 (≈ 0.952 µM)	500 (≈ 1220 µM)	1280	Ratio [16]: 2
O=C(O)c1cn(C2CC2)c2cc(N3CCNCC3)c(F)cc2c1=O [CIPROFLOXACIN]	–	–	–	–	–	–	0.98 (≈ 2.96 µM)	23.4	–	–	–	–	–	–	–	–	–	MIC [19]: 1.95 µg/mL (≈ 5.89 µM); zone of inhibition at 100 µg/mL [20]: 20.6 mm
COc1ccc(OC)c(/C=N/NC(=O)c2ccc(-c3cccc(Cl)c3)nc2C)c1	82.35 mm	0.98 (≈ 2.39 µM)	21.2	0.98 (≈ 2.39 µM)	–	1.95 (≈ 4.76 µM)	0.98 (≈ 2.39 µM)	22.3	22.6	1.95 (≈ 4.76 µM)	21.3	22.5	inactive	inactive	0.39 (≈ 0.952 µM)	188 (≈ 459 µM)	482	–
COc1ccc(/C=N/NC(=O)c2ccc(-c3ccc(Cl)cc3)nc2C)cc1	70.34 mm	1.95 (≈ 5.13 µM)	19.2	1.95 (≈ 5.13 µM)	–	3.9 (≈ 10.3 µM)	1.95 (≈ 5.13 µM)	20.9	20.9	3.9 (≈ 10.3 µM)	20.1	21.3	inactive	inactive	0.78 (≈ 2.05 µM)	500 (≈ 1320 µM)	641	–
Cc1nc(-c2cccc(Cl)c2)ccc1C(=O)N/N=C/c1ccc(Cl)cc1	43.25 mm	1.95 (≈ 5.07 µM)	17.9	1.95 (≈ 5.07 µM)	2	1.95 (≈ 5.07 µM)	0.49 (≈ 1.28 µM)	23.7	20.3	3.9 (≈ 10.1 µM)	19.6	21.3	inactive	inactive	6.24 (≈ 16.2 µM)	–	–	–
COc1cccc(/C=N/NC(=O)c2ccc(-c3ccc(Cl)cc3)nc2C)c1O	80.63 mm	1.95 (≈ 4.93 µM)	20.3	0.98 (≈ 2.48 µM)	–	1.95 (≈ 4.93 µM)	1.95 (≈ 4.93 µM)	21.5	21.3	3.9 (≈ 9.85 µM)	20.5	22.3	inactive	inactive	0.39 (≈ 0.985 µM)	500 (≈ 1260 µM)	1280	–
COc1cc(/C=N/NC(=O)c2ccc(-c3ccc(Cl)cc3)nc2C)cc(OC)c1OC	68.42 mm	0.98 (≈ 2.23 µM)	20.4	1.95 (≈ 4.43 µM)	–	0.98 (≈ 2.23 µM)	1.95 (≈ 4.43 µM)	21.3	21.8	1.95 (≈ 4.43 µM)	23.4	21.3	inactive	inactive	0.78 (≈ 1.77 µM)	41.1 (≈ 93.4 µM)	52.7	–

Reference: ChEMBL document CHEMBL4130356, “Design, synthesis and 2D QSAR study of novel pyridine and quinolone hydrazone derivatives as potential antimicrobial and antitubercular agents” (Eur J Med Chem, 2017)
